In ChEMBL document CHEMBL1137859, “Synthesis of C8-linked pyrrolo[2,1-c][1,4]benzodiazepine-benzimidazole conjugates with remarkable DNA-binding affinity” (2004):

What was measured:
Calf thymus DNA [1] = assay: Thermal denaturation of calf thymus DNA at 0 h, incubation at 37 degree C; assay type: nucleic-acid assay; conditions: Bos taurus
Outline: (§1)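 CT-DNA (100 μM) with ligand 20 μM (PBD/DNA molar ratio 1:5) in aqueous sodium phosphate buffer (10 mM sodium phosphate + 1 mM EDTA, pH 7.00±0.01). Incubated at 37 °C for 0 h or 18 h, then thermal helix→coil melting followed. ΔTm taken relative to DNA alone (Tm mean of 20 separate determinations). ΔTm values ±0.05–0.1 °C.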

Calf thymus DNA [2] = assay: Thermal denaturation of calf thymus DNA at 18 h, incubation at 37 degree C; assay type: nucleic-acid assay; conditions: Bos taurus; outline: as §1
NCI-H522 = assay: In vitro concentration required to produce 50% lethality against human non small cell lung NCI-H522 cell line; assay type: functional; conditions: read-out: LC50 (the source's name)
TK-10 = assay: In vitro concentration required to produce 50% lethality against human renal TK-10 cell line; assay type: functional; conditions: read-out: LC50 (the source's name)
SF-539 = assay: In vitro concentration required to produce 50% lethality against human CNS SF-539 cell line; assay type: functional; conditions: read-out: LC50 (the source's name)
Malme-3M = assay: In vitro concentration required to produce 50% lethality against human melanoma MALME-3M cell line; assay type: functional; conditions: read-out: LC50 (the source's name)
UACC-62 = assay: In vitro concentration required to produce 50% lethality against human melanoma UACC-62 cell line; assay type: functional; conditions: read-out: LC50 (the source's name)
786-0 = assay: In vitro concentration required to produce 50% lethality against human renal 786-0 cell line; assay type: functional; conditions: read-out: LC50 (the source's name)
A498 = assay: In vitro concentration required to produce 50% lethality against human renal A-498 cell line; assay type: functional; conditions: read-out: LC50 (the source's name)
EKVX = assay: In vitro concentration required to produce 50% lethality against human non small cell lung EKVX cell line; assay type: functional; conditions: read-out: LC50 (the source's name)
OVCAR-8 = assay: In vitro concentration required to produce 50% lethality against human ovarian OVCAR-8 cell line; assay type: functional; conditions: read-out: LC50 (the source's name)
M14 = assay: In vitro concentration required to produce 50% lethality against human melanoma M14 cell line; assay type: functional; conditions: read-out: LC50 (the source's name)
BT-549 = assay: In vitro concentration required to produce 50% lethality against human breast BT-549 cell line; assay type: functional; conditions: read-out: LC50 (the source's name)
SK-MEL-2 = assay: In vitro concentration required to produce 50% lethality against human melanoma SK-MEL-2 cell line; assay type: functional; conditions: read-out: LC50 (the source's name)
MDA-MB-231 = assay: In vitro concentration required to produce 50% lethality against human breast MDA-MB-231/ATCC cell line; assay type: functional; conditions: read-out: LC50 (the source's name)
NCI-H226 = assay: In vitro concentration required to produce 50% lethality against human non small cell lung NCI-H226 cell line; assay type: functional; conditions: read-out: LC50 (the source's name)
HOP-62 = assay: In vitro concentration required to produce 50% lethality against human non small cell lung HOP-62 cell line; assay type: functional; conditions: read-out: LC50 (the source's name)
MDA-MB-435 = assay: In vitro concentration required to produce 50% lethality against human breast MDA-MB-435 cell line; assay type: functional; conditions: read-out: LC50 (the source's name)
OVCAR-3 = assay: In vitro concentration required to produce 50% lethality against human ovarian OVCAR-3 cell line; assay type: functional; conditions: read-out: LC50 (the source's name)
IGROV-1 = assay: In vitro concentration required to produce 50% lethality against human ovarian IGROVI cell line; assay type: functional; conditions: read-out: LC50 (the source's name)
KM12 = assay: In vitro concentration required to produce 50% lethality against human colon KM12 cell line; assay type: functional; conditions: read-out: LC50 (the source's name)
PC-3 = assay: In vitro concentration required to produce 50% lethality against human prostate PC-3 cell line; assay type: functional; conditions: read-out: LC50 (the source's name)
SK-MEL-5 = assay: In vitro concentration required to produce 50% lethality against human melanoma SK-MEL-5 cell line; assay type: functional; conditions: read-out: LC50 (the source's name)
[3] = In vitro concentration required to produce 50% lethality against human prostate DU-145 cell line; assay type: functional; conditions: read-out: LC50 (the source's name)
RXF 393 = assay: In vitro concentration required to produce 50% lethality against human renal RXF 393 cell line; assay type: functional; conditions: read-out: LC50 (the source's name)
[4] = In vitro concentration required to produce 50% lethality against human CNS […] cell line; assay type: functional; conditions: read-out: LC50 (the source's name)
OVCAR-5 = assay: In vitro concentration required to produce 50% lethality against human ovarian OVCAR-5 cell line; assay type: functional; conditions: read-out: LC50 (the source's name)
T47D = assay: In vitro concentration required to produce 50% lethality against human breast T47D cell line; assay type: functional; conditions: read-out: LC50 (the source's name)
SN12C = assay: In vitro concentration required to produce 50% lethality against human renal SN12C cell line; assay type: functional; conditions: read-out: LC50 (the source's name)
SNB-19 = assay: In vitro concentration required to produce 50% lethality against human CNS SNB-19 cell line; assay type: functional; conditions: read-out: LC50 (the source's name)

With `CN1CCN(c2ccc3[nH]c(-c4ccc(O)cc4)nc3c2)CC1` as the compound, how does the ΔTm (Calf thymus DNA [1]) read?
Its ΔTm is 2.9 °C.

And the ΔTm (Calf thymus DNA [2])?
The ΔTm was 2.9 °C.

For `COc1cc2c(cc1OCCCOc1ccc(-c3nc4ccc(N5CCN(C)CC5)cc4[nH]3)cc1)N=C[C@@H]1CCCN1C2=O`, which CC50 (NCI-H522) is on record?
Its CC50 is 0.01 µM.

And the CC50 (TK-10)?
The CC50 was 39.7 µM.

What about the CC50 (SF-539) of the same compound?
Its CC50 is 0.01 µM.

What about the CC50 (Malme-3M) of the same compound?
Its CC50 is 34.4 µM.

And the CC50 (UACC-62)?
Its CC50 is 0.01 µM.

And the CC50 (786-0)?
The CC50 was 31.2 µM.

What about the ΔTm (Calf thymus DNA [1]) of the same compound?
Its ΔTm is 16.6 °C.

And the CC50 (A498)?
Its CC50 is 0.01 µM.

And the CC50 (EKVX)?
The CC50 was 25.2 µM.

And the CC50 (OVCAR-8)?
The CC50 was 21 µM.

And the CC50 (M14)?
The CC50 was 0.01 µM.

What about the CC50 (BT-549) of the same compound?
Its CC50 is 12.6 µM.

And the CC50 (SK-MEL-2)?
Its CC50 is 0.01 µM.

And the CC50 (MDA-MB-231)?
Its CC50 is 13.5 µM.

What about the CC50 (NCI-H226) of the same compound?
Its CC50 is 23.5 µM.

What about the ΔTm (Calf thymus DNA [2]) of the same compound?
The ΔTm was 22.5 °C.

What about the CC50 (HOP-62) of the same compound?
The CC50 was 17.4 µM.

What about the CC50 (MDA-MB-435) of the same compound?
The CC50 was 0.01 µM.

What about the CC50 (OVCAR-3) of the same compound?
Its CC50 is 34.6 µM.

What about the CC50 (IGROV-1) of the same compound?
The CC50 was 45.3 µM.

And the CC50 (KM12)?
Its CC50 is 45.2 µM.

What about the CC50 (PC-3) of the same compound?
Its CC50 is 16.4 µM.

What about the CC50 (SK-MEL-5) of the same compound?
The CC50 was 0.01 µM.

What about the CC50 [3] of the same compound?
Its CC50 is 33.7 µM.

And the CC50 (RXF 393)?
The CC50 was 0.01 µM.

And the CC50 [4]?
Its CC50 is 27.8 µM.

What about the CC50 (OVCAR-5) of the same compound?
Its CC50 is 33.9 µM.

And the CC50 (T47D)?
The CC50 was 42.1 µM.

What about the CC50 (SN12C) of the same compound?
The CC50 was 18.7 µM.

What about the CC50 (SNB-19) of the same compound?
The CC50 was 47.5 µM.

Which ΔTm (Calf thymus DNA [1]) does the source give for `COc1cc2c(cc1O)N=C[C@H]1CCCN1C2=O` here?
Its ΔTm is 0.3 °C.

For `COc1cc2c(cc1OCCCCCOc1ccc(-c3nc4cc(N5CCN(C)CC5)ccc4[nH]3)cc1)N=C[C@@H]1CCCN1C2=O`, which ΔTm (Calf thymus DNA [1]) is on record?
Its ΔTm is 22.4 °C.

And the ΔTm (Calf thymus DNA [2])?
The ΔTm was 22.6 °C.

What does the source list for `COc1cc2c(cc1OCCCCOc1ccc(-c3nc4ccccc4[nH]3)cc1)N=C[C@@H]1CCCN1C2=O`?
ΔTm (Calf thymus DNA [1]): 3.8 °C; ΔTm (Calf thymus DNA [2]): 4 °C

Which results are given for `COc1cc2c(cc1OCCCCOc1ccc(-c3nc4cc(N5CCN(C)CC5)ccc4[nH]3)cc1)N=C[C@@H]1CCCN1C2=O`?
ΔTm (Calf thymus DNA [1]): 15.5 °C; ΔTm (Calf thymus DNA [2]): 15.5 °C

Which results are given for `COc1cc2c(cc1OCCCCCOc1ccc(-c3nc4ccccc4[nH]3)cc1)N=C[C@@H]1CCCN1C2=O`?
ΔTm (Calf thymus DNA [1]): 10.3 °C; ΔTm (Calf thymus DNA [2]): 11 °C

What does the source list for `COc1cc2c(cc1OCCCOc1ccc(-c3nc4ccccc4[nH]3)cc1)N=C[C@@H]1CCCN1C2=O`?
ΔTm (Calf thymus DNA [1]): 11 °C; ΔTm (Calf thymus DNA [2]): 11.4 °C
